How the values were obtained:
[1] = biological target: T1, Amine oxidase [flavin-containing] B (Bos taurus, UniProt P56560); assay: Kinetic constant was calculated by inhibition of monoamino oxidase B (MAO B)
T1 sequence (P56560 whole entry): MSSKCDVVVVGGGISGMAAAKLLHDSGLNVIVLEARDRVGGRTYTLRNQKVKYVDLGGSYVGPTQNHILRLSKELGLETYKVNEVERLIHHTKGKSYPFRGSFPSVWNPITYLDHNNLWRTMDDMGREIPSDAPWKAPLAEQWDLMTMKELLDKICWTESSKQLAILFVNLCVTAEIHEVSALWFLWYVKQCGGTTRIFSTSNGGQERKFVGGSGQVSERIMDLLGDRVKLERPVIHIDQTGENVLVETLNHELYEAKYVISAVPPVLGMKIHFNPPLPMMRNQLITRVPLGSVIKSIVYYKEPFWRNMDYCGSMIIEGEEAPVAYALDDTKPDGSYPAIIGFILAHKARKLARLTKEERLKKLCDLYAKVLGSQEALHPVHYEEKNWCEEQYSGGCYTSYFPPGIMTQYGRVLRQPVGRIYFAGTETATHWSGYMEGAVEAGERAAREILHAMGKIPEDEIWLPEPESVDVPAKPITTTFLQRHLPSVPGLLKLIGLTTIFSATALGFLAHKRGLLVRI
Method in brief: (§1)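 Bovine liver MAO B (isolated by published method), 25 °C, 100 mM Tris-HCl pH 9.00. Enzyme incubated with several inactivator concentrations; aliquots withdrawn periodically and residual activity read by benzylamine oxidation (OD change at 250 nm). Irreversibility tested by 24 h dialysis against Tris-HCl pH 9.0.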

[2] = Ratio is Kinetic constant (Kcat) / Inactivation constant (Kinact) of the MAO B
Method in brief: (§2)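 Turnover from H2O2 release: bovine MAO B with amine at several concentrations in 100 mM Tris-HCl pH 9.00, 25 °C, 90 s (1–2 min for some); leuco crystal violet/horseradish peroxidase in acetate pH 4.5 added, A596 converted via extinction coefficient. Km and kcat from Hanes plots; ratio is kcat over kinact from time-dependent inactivation.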

[3] = biological target: T1, Amine oxidase [flavin-containing] B; assay: Kinetic constant (KI) was calculated by inhibition of monoamino oxidase B (MAO B); method in brief: as §1
[4] = biological target: T1, Amine oxidase [flavin-containing] B; assay: Kinetic constant was calculated by inhibition of monoamino oxidase B (MAO B); Inactive; method in brief: as §1
[5] = biological target: T1, Amine oxidase [flavin-containing] B; assay: Kinetic constant (KI) was calculated by inhibition of monoamino oxidase B (MAO B); Inactive; method in brief: as §1
[6] = Ratio of Kinetic constant (Kcat) / Inactivation constant (Kinact) of the MAO B; Inactive; method in brief: as §2
[7] = Ratio of Kinetic constant (Kcat) / Inactivation constant (Kinact) of the MAO B
Method in brief: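 Bovine MAO B. For kcat, the enzyme was incubated for 1–2 min at 25 °C with several substrate concentrations in 100 mM Tris-HCl, pH 9.00. H2O2 was read as A596 after leuco crystal violet, peroxidase and pH 4.5 acetate were added, and kcat was taken from Hanes plots. For kinact, enzyme was incubated with varied inactivator concentrations (Tris-HCl, pH 9.00, 25 °C), and aliquots were assayed periodically.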

SMILES | Ki [1] [mM] | Ratio [2] | Ki [3] [mM] | Ki [4] | Ki [5] | Ratio [6] | Ratio [7]
CCCCCNCCC#N | 4.94 | 9091 | 5.79 | – | – | – | –
CCCCCNCC(=O)O | – | – | – | Not Active | Not Active | Not Active | –
CCCCCNCC#N | 4.94 | 3394 | 14 | – | – | – | –
CCCCCNCC(=O)OCC | 2 | – | 14.2 | – | – | – | 4435
CCCCCNCC(N)=O [MILACEMIDE] | 1.08 | – | 0.94 | – | – | – | 26289

From ChEMBL document CHEMBL1126593, “Inactivation of monoamine oxidase B by analogues of the anticonvulsant agent milacemide (2-(n-pentylamino)acetamide)” (J Med Chem, 1993)
